According to the RNAGym collection of RNA variant scans (doi:10.1126/science.aae0568):
Fewer inactive variants are shown than the library holds.

B1: tRNA (parent)
chain: GUUCCGUUGGCGUAAUGGUAACGCGUCUCCCUCCUAAGGAGAAGACUGCGGGUUCGAGUCCCGUACGGAACG

Variants of: B1
Assay: yeast fitness relative to wild type (ratio to wild type); higher = fitter; tRNA-Arg(CCU), competitive growth, 37 C, YPD
Summary of the method: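 Amplicons of the tRNA-Arg(CCU) gene were sequenced, 100-nucleotide paired-end, from the start population and from each end population of a pooled yeast competition. The competition, in six parallel replicates, lasted 24 hours in YPD at 37°C. Fitness relative to wild type was calculated from changes in genotype frequencies. Genotypes had to have ≥ 100 starting reads, and estimates < 0.5 were set to 0.5.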

Variant | yeast fitness
GUUCCGUUGGCGUAAUGGUAACGCGUCUCCAUCCUAAGGAGAAGACUGCGGGUUCGAGUCCCGUACGCAACG [C31A G68C] | 0.648
GUUCCGUUGGCGUAAUGGUAACGCGUCUCCAUCCUAAGGAGAAGACUGCGGGUUCGAGUCCCGUACGAAACG [C31A G68A] | 0.694
GUUCCGUUGGCGUAAUGGUAACGCGUCUCCGUCCUAAGGAGAAGUCUGCGGGUUUGAGUCCUGUACGGAACG [C31G A45U C55U C62U] | 0.564
GUUCCGUUGGCGUAAUGGUAACGCGUCUCCGUCCUACGGAGAAGACUGCGGGUUCGUGUCCCGUACGGAACG [C31G A37C A57U] | ≤ 0.5
GUUCCGUUGGCGUAAUGGUAACGCGUCUCCGUCCUAAGGUGAAGCCUGCGGGUUCGAGUCCCGUACGGAACG [C31G A40U A45C] | 0.533
GUUCCGUUGGCGUAAUGGUAACGCGUCUCCAUCCUAAGGAGAAGACUGCGGCUUCGGGUCCCGUACGGAACG [C31A G52C A57G] | ≤ 0.5
GUUCCGUUGGCGUAAUGGUAACGCGUCUCCAUCCUAAGGAGAAGACUGCAGGUUCGAGUCCCGUACGGAACG [C31A G50A] | 0.791
GUUCCGUUGGCGUAAUGGUAACGCGUCUCCGUCCUAAGGAGAAGCCUGCGGGUUCGAGUACCAUACGGAACG [C31G A45C C60A G63A] | ≤ 0.5
GUUCCGUUGGCGUAAUGGUAACGCGUCUCCGUCCUAAGGAGAAGUCUGCGGGUUCGAGUCCUGUACGGAACG [C31G A45U C62U] | 0.876
GUUCCGUUGGCGUAAUGGUAACGCGUCUCCGUCCUGAGGAGAAGACUGCGGGUUCGAGUCCCGUACGGCACG [C31G A36G A69C] | 0.622
GUUCCGUUGGCGUAAUGGUAACGCGUCUCCGUCCUAAGGAGAAGACUGCGGGUUCGGGUCCCGUACGGAACG [C31G A57G] | 0.771
GUUCCGUUGGCGUAAUGGUAACGCGUCUCCGUCCUAAGGAGAAGACUGCGGGUUCGUGUCCCGUACGGAACG [C31G A57U] | 0.726
GUUCCGUUGGCGUAAUGGUAACGCGUCUCCGUCCUAAGGAGAAGACUGCGGGUUCGCGUCCCGUACGGAACG [C31G A57C] | 0.617
GUUCCGUUGGCGUAAUGGUAACGCGUCUCCGUCCUAGGGAGAAGACUGCGGGUUCGAGUCCCGUACGGAACG [C31G A37G] | 0.79
GUUCCGUUGGCGUAAUGGUAACGCGUCUCCGUCCUAAGGAGAAGCCUGAGGGUUCGAGUCCCGUACGGAGCG [C31G A45C C49A A70G] | ≤ 0.5
GUUCCGUUGGCGUAAUGGUAACGCGUCUCCGUCCUAGGGAGAAGACUGCGGGUACGAGUCCCGUACGGAACG [C31G A37G U54A] | 0.681
GUUCCGUUGGCGUAAUGGUAACGCGUCUCCGUCCUAAGGAGAAGGCUGCGGGUUCGAGUGCCGUACGGAACG [C31G A45G C60G] | ≤ 0.5
GUUCCGUUGGCGUAAUGGUAACGCGUCUCCGUCCUAAGGAGUAGACUGCGGGUUCGAGUCCCGUAUGGAACG [C31G A42U C66U] | 0.767
GUUCCGUUGGCGUAAUGGUAACGCGUCUCCAUCCUAAGGAGAAGACUGCGGGUUCGAGUCCCGUACAGAACG [C31A G67A] | 0.754

Variant | yeast fitness
GUUCCGUUGGCGUAAUGGUAACGCGUCUCCGUCCUAAGGAGGAGACUGCGGGUUCGAGUCCCGUUCCGAACG [C31G A42G A65U G67C] | ≤ 0.5
GUUCCGUUGGCGUAAUGGUAACGCGUCUCCGUCCUAUGGAGAAGACUGCGGGUUCCAGUCCCGUACGGAACG [C31G A37U G56C] | ≤ 0.5
GUUCCGUUGGCGUAAUGGUAACGCGUCUCCGUCCUAAGGGGAAGCCUGCGGGAUCGAGUCCCGUACGGAUCG [C31G A40G A45C U53A A70U] | ≤ 0.5
GUUCCGUUGGCGUAAUGGUAACGCGUCUCCAUCCUAAGGAGAAGACUGCCGGUUCGAGUCCCGUACGGAGCG [C31A G50C A70G] | ≤ 0.5
GUUCCGUUGGCGUAAUGGUAACGCGUCUCCGUCCUAAGGAGGAGACUGGGGGUUCGAGUCCCGUACGGAACG [C31G A42G C49G] | ≤ 0.5
GUUCCGUUGGCGUAAUGGUAACGCGUCUCCAUCCUAAGGAGAAGACCGCGGGUUCGAGUCCCGUACGGAACG [C31A U47C] | 0.767
GUUCCGUUGGCGUAAUGGUAACGCGUCUCCGUCCUAAGGAGAAGACUGCGGGUUCGAGUCCCGUUCGGAGCG [C31G A65U A70G] | 0.589
GUUCCGUUGGCGUAAUGGUAACGCGUCUCCGUCCUAAGGAGAAGACUGCGGGUUCGCGUCUCGUACGGAACG [C31G A57C C61U] | ≤ 0.5
GUUCCGUUGGCGUAAUGGUAACGCGUCUCCAUCCUAAGGAGAAGACCGCGGGUUCGAGUCCCGUACAGAACG [C31A U47C G67A] | 0.544
GUUCCGUUGGCGUAAUGGUAACGCGUCUCCGUCCUAAGGAGAUGACAGCGGGUUCGAGUCCCGUACGGAACG [C31G A43U U47A] | 0.605
GUUCCGUUGGCGUAAUGGUAACGCGUCUCCAUCCAUAGGAGAAGACCGCGGGUUUGAGUCCCGUACGGAACG [C31A U35A A36U U47C C55U] | 0.518
GUUCCGUUGGCGUAAUGGUAACGCGUCUCCGUCCUCAGGAGAAGACUGCGGGUUCGAGUCCCGUACGGAACG [C31G A36C] | 0.555
GUUCCGUUGGCGUAAUGGUAACGCGUCUCCGUCCUGAGGAGAAGACUGCGGGUUCGAGUCCCGUACGGAACG [C31G A36G] | 0.783
GUUCCGUUGGCGUAAUGGUAACGCGUCUCCAUCCUAAGGAGAAGACUGCGGGUUCCGGUCCUGUACGGAACG [C31A G56C A57G C62U] | ≤ 0.5
GUUCCGUUGGCGUAAUGGUAACGCGUCUCCGUCCUAAGGAGAAGCCUGCGGGUUCGAGUCCCGUACGGAACG [C31G A45C] | 0.864
GUUCCGUUGGCGUAAUGGUAACGCGUCUCCGUCCUAAGGAGAAGUCUGCGGGUUCGAGUCCCGUACGGAACG [C31G A45U] | 0.987
GUUCCGUUGGCGUAAUGGUAACGCGUCUCCAUCCUAAGGAGAAGACUGCGGGUUCAAGUCCCGUACGGAACG [C31A G56A] | 0.805
GUUCCGUUGGCGUAAUGGUAACGCGUCUCCAUCCUAAGGAGAAGACUGCGGGUUCGACUCCCGUACGGAACG [C31A G58C] | 0.894
